# Compound activity (PubChem BioAssay)
# NR2E3 ag-1: NR2E3 agonists in two-hybrid cells, primary screen, cell-based, luminescence, CHO-S, Gal4-NCOR/VP16-NR2E3; Photoreceptor-specific nuclear receptor (Homo sapiens), Q9Y5X4; luciferase; inhibition of corepressor binding, % at 3.98 µM; 360,000 tested, 0.35% active; AID 602229, 2012;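 active = inhibition above the mean of all tested compounds plus 3 SD, cut at about 70% in these data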;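 also: 0% = DMSO with NR2E3 transfected cells and 100% = cells lacking NR2E3 construct; higher means lower luciferase signal from less NR2E3 corepressor binding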
# NR2F2 inh: NR2F2 transcriptional activity inhibitors, primary screen, cell-based, luciferase reporter, HEK293T, luminescence. COUP transcription factor 2 (Homo sapiens), P24468. HEK293T NGFI-A luciferase reporter. inhibition, % at 8.6 µM. 370,000 tested, 0.7% active. AID 686940, 2013;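 active = inhibition above a per-plate cutoff, mean inhibition of test wells between control levels plus 3 SD, cut at about 38% in these data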;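 also: cells cotransfected with COUP-TFII expression vector driving the NGFI-A reporter; 0% = median of COUP-TF2 test wells and 100% = reporter-only cells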
# Target sequence (P24468 whole entry, looked up): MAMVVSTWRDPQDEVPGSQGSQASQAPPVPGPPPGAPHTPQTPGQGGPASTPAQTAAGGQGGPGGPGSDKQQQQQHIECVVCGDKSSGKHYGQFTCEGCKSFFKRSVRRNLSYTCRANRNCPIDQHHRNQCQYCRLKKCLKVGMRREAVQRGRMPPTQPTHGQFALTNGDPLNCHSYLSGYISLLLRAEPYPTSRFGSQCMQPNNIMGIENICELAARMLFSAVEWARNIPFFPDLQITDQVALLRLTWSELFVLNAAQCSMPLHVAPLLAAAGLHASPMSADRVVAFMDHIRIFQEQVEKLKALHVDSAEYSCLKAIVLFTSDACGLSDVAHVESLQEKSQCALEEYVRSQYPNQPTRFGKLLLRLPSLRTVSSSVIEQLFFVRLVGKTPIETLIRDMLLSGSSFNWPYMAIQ
# SMARCA2 activ: SMARCA2 (BRM) function activators, primary screen, cell-based, luminescence, high throughput. activation, % at 9.1 µM. 370,000 tested, 1% active. MG213 cells, MMTV-luciferase reporter, dexamethasone, overnight; in the data active = activation above about 7.8%;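 also: 0% = vehicle wells and 100% = reference activator wells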
# NR2E3 ag-2: inhibitors of NR2E3-RetCOR corepressor binding, primary screen, NR2E3 agonist project, biochemical, TR-FRET, GST-NR2E3, biotin-RetCOR | Photoreceptor-specific nuclear receptor (Homo sapiens), Q9Y5X4 | 1536-well | inhibition of corepressor binding, % at 4.78 µM | 320,000 tested, 0.12% active;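 active = percent inhibition above the cutoff of mean plus 3 SD of all tested compounds, set per screening campaign, cut at about 20% in these data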;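 also: 0% = DMSO wells and 100% = biotin wells as full block of FRET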
#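 System: GST-tagged NR2E3 plus biotinylated RetCOR corepressor; Amount: 1.35 nM GST-tagged NR2E3 final; Dosing: single nominal compound dose of 4.8 µM; Schedule: 5 h incubation at 4 °C; Technique: TR-FRET with europium anti-GST and streptavidin-D2, 340 nm excitation; Controls: biotin wells as high control, 0.6% DMSO wells as low control.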
# GalR3 antag: GalR3 antagonists in HEK293 cells, primary screen, cell-based, fluorescence readout | Galanin receptor type 3 (Homo sapiens), O60755 | inhibition, % at 3 µM | HEK293 GalR3-CNG cAMP membrane potential fluorescence; galR3 body fused to GalR1 C-terminus | AID 651719, 2012 | 360,000 tested, 0.44% active;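 active = inhibition above the screen-wide average plus 3 SD, cut at about 13% in these data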;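 also: forskolin and galanin both at EC90 stimulate the cells; cAMP rise reported by CNG channel membrane potential dye signal; 0% = forskolin plus galanin with DMSO and 100% = forskolin alone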
# GalR3 conf: GalR3 antagonist hit confirmation, cell-based, fluorescence, triplicate. shares compounds with GalR3 antag. HEK293 GalR3 CNG cAMP biosensor, membrane potential fluorescence; galR3 fused to GalR1 carboxy tail; challenged with forskolin and galanin at EC90. 1,600 tested, 59% active. inhibition, % at 3 µM. AID 652245, 2013;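 active = inhibition above the primary screen's cutoff, the mean inhibition of all screened compounds plus 3 SD, cut at about 13% in these data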;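 also: 0% = forskolin plus galanin and 100% = forskolin alone with DMSO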
# HEK-CNG parental: nonspecific cAMP agonists in parental HEK-CNG cells, counter-screen for GalR3 antagonist project, cell-based, fluorescence, high throughput. shares compounds with GalR3 antag. HEK293-CNG parental cells, cAMP membrane potential fluorescence; normalised: DMSO wells 0%, forskolin wells 100%. activation, % at 3 µM. 1,600 tested, 10% active; in the data active = activation above about 1.3%
# Gal4-VP16 ctr: Gal4-VP16 luciferase reporter inhibitors, counter-screen for COUP-TFII antagonist project, cell-based, luminescence, HEK293; 2,500 tested, 25% active; shares compounds with NR2F2 inh; inhibition, % at 8.5 µM; in the data active = inhibition above about 13%
# COUP-TFII conf: NR2F2 transcriptional activity inhibitors, confirmation, cell-based, luciferase reporter, HEK293, triplicate | 2,500 tested, 45% active | AID 687008, 2013 | HEK293 NGFI-A luciferase reporter, luminescence | inhibition, % at 8.5 µM | shares compounds with NR2F2 inh;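 active = mean inhibition over three repeats above a set limit taken from the earlier primary screen, cut at about 38% in these data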;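 also: 100% = cells given the luciferase reporter alone without the COUP-TF2 vector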
# Active calls of the source: *; . = no result given. A selection: hits, their analogues and other compounds. The true share with any hit is near 2.2%.
SMILES,NR2E3 ag-1,NR2F2 inh,SMARCA2 activ,NR2E3 ag-2,GalR3 antag,GalR3 conf,HEK-CNG parental,Gal4-VP16 ctr,COUP-TFII conf
CSc1ccc(CN2CCN(C(=O)c3ccc([N+](=O)[O-])cc3)CC2)cc1,-24,71*,-6,0,102*,106*,0,-2,44*
O=S(=O)(c1ccc2c(c1)OCCO2)N1CCN(c2ncnc3sccc23)CC1,87*,70*,-5,-2,100*,111*,0,3,53*
CCOc1cc(/C=N/O)cc(Br)c1OCC(=O)NCc1ccccc1,22,14,-3,-2,3,.,.,.,.
COc1ccc(C(=O)Nc2ccc(S(=O)(=O)N3CCc4ccccc43)cc2)cc1,15,59*,-6,2,30*,86*,-2,-17,42*
CCOC(=O)CCc1cccc2c1CCC2=O,-6,-4,0,-2,.,4,1,.,.
COc1ccc(C(O)c2nc3ccccc3n2C)cc1OC (centres undefined),40,47*,-6,0,95*,33*,0,1,32
CC(C)c1ccc(CN2CCN(C(=O)CSc3nnnn3C3CC3)CC2)cc1,14,63*,-5,6,97*,107*,0,1,51*
COc1ccc(-n2c(-c3ccc(Cl)cc3)c[n+]3c2CCc2ccccc2-3)cc1,-2,51*,-5,3,62*,57*,1,18*,44*
CCCC[C@H](C(=O)N(C)c1ccccc1)[C@@H](O)c1ccc(Cl)cc1,.,15,-3,.,.,.,.,.,.
COc1ccccc1OCc1ccc(C(=O)Nc2ccccc2)cc1,-31,-14,-1,3,-5,.,.,.,.
O=C(COC(=O)c1n[nH]c2ccccc12)Nc1ccc(S(=O)(=O)N2CCCC2)cc1,5,46*,-1,2,104*,110*,-1,1,21
C[n+]1c2n(c3ccccc31)N=C(c1cc(C(C)(C)C)c(O)c(C(C)(C)C)c1)CS2,-4,81*,-12,3,19*,30*,17*,29*,87*
O=C(CN1CCC(c2nc3ccccc3s2)CC1)NCc1cccs1,29,53*,-5,3,78*,76*,1.8*,-5,31
COc1ccc(/C=N/OCC(=O)NC(c2ccccc2)c2ccccc2)cc1OC,21,61*,-5,0,89*,100*,0,-6,62*
Cc1ccc2c(c1)C1CS(=O)(=O)N(CCc3ccccc3)C(=O)N1C2 (centres undefined),.,2,1,.,.,.,.,.,.
NS(=O)(=O)c1ccc(NC(=S)N2CCN(c3ccc(Cl)c(Cl)c3)CC2)cc1,39,38*,-3,1,21*,37*,-2,13*,24
O=[N+]([O-])c1ccc(OC[C@@H](O)CN2CCC(C(O)(c3ccccc3)c3ccccc3)CC2)c(Cl)c1,.,0,-2,.,.,.,.,.,.
O=C(CSc1nnc(-c2cccs2)o1)Nc1cccc2ccccc12,.,-21,-4,.,.,.,.,.,.
CCCCCCCn1ccc(=N)cc1,18,80*,-3,1,16*,33*,0,24*,77*
CCCn1c(=S)[nH]c2cc(C(=O)N3CCN(C(=O)OCC)CC3)ccc2c1=O,32,11,-3,1,-8,.,.,.,.
CCCCCCCn1c2c(c(=N)c3c1CCC3)CCCC2,9,79*,-10,.,31*,44*,6.0*,17*,82*
CCOc1ccc(-c2cc(C(=O)Nc3ccc(C)c(NS(C)(=O)=O)c3)[nH]n2)c(C)c1,-3,62*,-3,.,14*,99*,-1,-6,22
N#Cc1cc2c(nc1SCC(=O)Nc1nccs1)CCCCC2,-131,-47,2,15,-8,.,.,.,.
CC(=O)NCCc1nc2ccccc2n1Cc1ccc(C)cc1,2,-77,-1,1,.,5,0,.,.
Cc1cccc(Cl)c1NC(=O)N1CCCN(c2nc3ccc(Cl)cc3s2)CC1,1,49*,-5,2,82*,103*,0,-20,41*
SMILES,NR2E3 ag-1,NR2F2 inh,SMARCA2 activ,NR2E3 ag-2,GalR3 antag,GalR3 conf,HEK-CNG parental,Gal4-VP16 ctr,COUP-TFII conf
O=C(COc1ccccc1/C=C1\SC(=O)NC1=O)Nc1ccccc1,12,10,-3,2,-4,.,.,.,.
Cc1ccc(-c2csc(NC(=O)C3CCN(S(=O)(=O)c4cccs4)CC3)n2)cc1,-10,69*,-8,-1,101*,104*,0,-6,50*
O=C(Nc1ccc(-c2nc3ccccc3o2)cc1)c1ccc(N2C(=O)C3C4C=CC(C4)C3C2=O)cc1 (centres undefined),-6,41*,-4,-9,61*,110*,-1,-20,40*
CC1CCN(C(=O)c2[nH]cnc2C(=O)NCc2ccccc2)CC1,-5,-21,1,4,.,11,0,.,.
CC(C)(C)c1ccc(C(=O)Nc2ccc(Oc3cccnc3)nc2)cc1,-13,64*,-11,0,111*,114*,0,-8,61*
S=C(Nc1ccc(Cl)cc1)OC1CCC12CCC(c1ccccc1)CC2 (centres undefined),.,-1,2,.,.,.,.,.,.
O=C(c1cccs1)N(C(=O)c1cccs1)c1ccc(Br)cn1,-99,-18,4,-2,-4,.,.,.,.
NS(=O)(=O)c1ccc2nc(NC(=O)Nc3ccccc3F)sc2c1,-92,-29,4,4,-6,.,.,.,.
